Bioassay records deposited in PubChem by several laboratories.
KCC2 mod – KCC2 (human) Cl- transport modulation | KCC2 cells, thallium flux FluoZin-2 fluorescence | B-score of Tl+ flux slope (higher = more flux/activation; lower = inhibition) at 10 µM | hit rate 2.2% among 190,000;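 active = thallium flux slope and its plate-corrected score both differing from the plate sample mean at a set confidence after two filtering rounds, in either direction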;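 also: slope of fluorescence scaled to starting intensity during 10 to 20 s after thallium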
Target sequence (Q9H2X9 whole entry, looked up): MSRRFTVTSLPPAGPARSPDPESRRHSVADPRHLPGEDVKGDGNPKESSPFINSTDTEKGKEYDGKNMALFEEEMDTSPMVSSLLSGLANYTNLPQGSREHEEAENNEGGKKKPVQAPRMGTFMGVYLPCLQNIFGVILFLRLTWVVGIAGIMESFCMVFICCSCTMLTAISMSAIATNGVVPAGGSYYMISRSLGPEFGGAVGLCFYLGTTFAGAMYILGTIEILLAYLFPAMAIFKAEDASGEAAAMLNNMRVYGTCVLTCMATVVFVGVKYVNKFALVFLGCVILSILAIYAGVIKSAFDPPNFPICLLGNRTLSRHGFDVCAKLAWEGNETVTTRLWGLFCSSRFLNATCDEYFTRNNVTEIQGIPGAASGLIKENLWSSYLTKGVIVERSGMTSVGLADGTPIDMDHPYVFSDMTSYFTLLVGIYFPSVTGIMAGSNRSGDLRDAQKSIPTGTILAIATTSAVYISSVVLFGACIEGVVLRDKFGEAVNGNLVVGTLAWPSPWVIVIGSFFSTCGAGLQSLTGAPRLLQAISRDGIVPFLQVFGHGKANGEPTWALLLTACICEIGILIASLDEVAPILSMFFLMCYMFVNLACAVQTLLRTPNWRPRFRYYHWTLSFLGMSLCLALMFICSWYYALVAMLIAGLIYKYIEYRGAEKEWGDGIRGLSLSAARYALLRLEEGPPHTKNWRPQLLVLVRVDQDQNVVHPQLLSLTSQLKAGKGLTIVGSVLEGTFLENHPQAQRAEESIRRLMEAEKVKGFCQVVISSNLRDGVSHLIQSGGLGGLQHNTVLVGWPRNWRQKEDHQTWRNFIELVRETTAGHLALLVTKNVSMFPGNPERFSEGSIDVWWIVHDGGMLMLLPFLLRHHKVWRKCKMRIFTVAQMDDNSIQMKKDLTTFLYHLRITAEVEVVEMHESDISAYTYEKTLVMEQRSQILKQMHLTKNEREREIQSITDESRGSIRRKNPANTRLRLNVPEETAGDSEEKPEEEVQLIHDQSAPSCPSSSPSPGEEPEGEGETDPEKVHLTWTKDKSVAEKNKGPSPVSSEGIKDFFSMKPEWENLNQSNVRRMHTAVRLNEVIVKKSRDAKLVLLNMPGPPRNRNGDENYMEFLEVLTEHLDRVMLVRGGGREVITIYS
BB579 growth dn – yeast BB579 growth reduction in restrictive medium | inhibition, % at 10 µM | S. cerevisiae BB579 growth, OD615, 48 h | hit rate 0.51% among 140,000 | AID 804;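 active = inhibition above a set limit, 3 SD over the mean compound inhibition, cut at about 44% in these data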
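Test system: DeaD yeast strain BB579 / Buffer or medium: restrictive glucose-based CSMM-D medium / Doses: single 10 µM dose / Schedule: 4 h cell preincubation, 48 h compound exposure, 30 °C humidified / Technique: culture absorbance at 615 nm / Controls: amphotericin B positive control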
RAM network inh – yeast RAM network inhibition. S. cerevisiae dse1pr::URA3 reporter, 5-FOA growth OD615, 2 d; analog-sensitive cbk1-as2 kinase mutant strain. inhibition, % at 50 µM. hit rate 1.8% among 190,000. AID 868;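 active = inhibition above a set limit, 3 SD over mean compound inhibition, cut at about 8.4% in these data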;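 also: inhibition rescues growth on 5-FOA so higher OD means more RAM inhibition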
WT yeast gro inh – growth inhibition of WT yeast, mitochondrial fusion screen. mitochondrial fusion phenotypic screen, WT strain. hit rate 2.1% among 190,000. inhibition, % at 10 µM. AID 1362; in the data active = inhibition above about 58%; tested in S. cerevisiae
Yeast lifespan up – yeast lifespan extension; S. cerevisiae growth with nicotinamide, OD615; deaD strain in restrictive glucose medium; inhibition of the nicotinamide effect, % at 10 µM; hit rate 0.68% among 130,000; AID 775;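 active = inhibition above a set limit, placed 3 SD over the median of all compounds, cut at about 26% in these data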
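assay system = DeaD-strain S. cerevisiae | measured by = absorbance at 615 nm | probe or stimulus = nicotinamide 1.5 mM | buffer or medium = CSMM-D glucose medium, restrictive | times = 48 h at 30 °C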
KCC2 secondary – KCC2 (human) modulation, secondary assay; AID 1713; normalised thallium flux (F/F0 slope) at 10 µM; HEK293-KCC2, thallium flux, FluoZin2 fluorescence; hits give high values; hit rate 15% among 3,700; shares compounds with KCC2 mod;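 active = thallium flux slope above the same plate's solvent-only control mean plus 3 SD; inconclusive = the two replicate wells disagree; inactive = no significant difference from solvent-only control wells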
KCC2 bumet counter – thallium flux despite bumetanide block in KCC2 cells, secondary assay 3 | shares compounds with KCC2 mod | HEK293-KCC2 + bumetanide/ouabain, thallium flux FluoZin2; hits give high values | normalized thallium flux at 10 µM | hit rate 49% among 3,700 | AID 1714;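 active = thallium entry rate above the same plate's blocked-transporter control wells by more than 3 SD; inconclusive = the two repeat wells disagree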;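 also: raw slope of fluorescence over initial fluorescence between 10 and 20 s after thallium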
KCC2 sec2 – KCC2 (human) modulation, second secondary assay; AID 1715; shares compounds with KCC2 mod; hit rate 23% among 3,700; HEK293-KCC2, thallium flux FluoZin2 fluorescence; actives lie on both sides; F/F0 rise rate, 10–20 s post-thallium; normalized thallium flux at 10 µM;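 active = thallium flux slope more than 3 SD above or below the plate's solvent-only control mean, mostly below; inconclusive = the two repeat wells disagreed; inactive = no significant shift from solvent-only controls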
HEK counter1 – counter-screen for KCC2 modulators: effect in parental HEK293 cells. shares compounds with KCC2 mod. thallium flux FluoZin2, ouabain; baseline-ratio fluorescence slope, 10–20 s after thallium. thallium flux rate (normalised fluorescence) at 10 µM. hit rate 46% among 3,700. AID 1716;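 active = thallium flux rate significantly above the same plate's solvent-only control wells, beyond their mean plus 3 SD; inconclusive = the two replicate wells gave conflicting results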
KCC2 retest ouab – modulates human KCC2 on retest with ouabain | shares compounds with KCC2 mod | HEK293-KCC2, thallium flux FluoZin2 fluorescence; bidirectional: low = inhibitor, high = activator | raw Tl+ flux slope (below DMSO = inhibition, above = activation) at 10 µM | hit rate 48% among 3,700 | AID 1717;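 active = thallium flux slope beyond 3 SD from same-plate DMSO control mean in most replicates, usually higher, sometimes lower; inconclusive = repeat tests gave conflicting results; inactive = no significant difference from controls in most replicates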;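 also: slope of initial-normalized fluorescence between seconds 10 and 20 after thallium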
HEK counter2 – parental HEK flux effect, counter-screen 2; thallium flux slope at 10 µM; shares compounds with KCC2 mod; hit rate 33% among 3,700; HEK293 parental, thallium flux FluoZin-2 fluorescence slope;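 active = thallium flux slope above the same plate's solvent-control mean plus 3 SD in both duplicate wells; inconclusive = duplicate wells that disagreed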;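 also: run without ouabain in cells lacking the KCC2 cotransporter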
A number is an active result; - = inactive; ? = inconclusive; . = no result given. Only some compounds are listed: those with a hit (about 5.5% of all), similar ones and a draw of the others.

SMILES | KCC2 mod | BB579 growth dn | RAM network inh | WT yeast gro inh | Yeast lifespan up | KCC2 secondary | KCC2 bumet counter | KCC2 sec2 | HEK counter1 | KCC2 retest ouab | HEK counter2
Cc1ccc(S(=O)(=O)NNC(=S)NC(=O)c2ccc([N+](=O)[O-])cc2)cc1 | - | - | - | - | - | . | . | . | . | . | .
O=C(Nc1nnc(-c2ccco2)o1)c1cccc(Cl)c1 | 24 | . | - | - | . | 0.019 | 0.063 | - | 0.034 | 0.049 | 0.015
Cc1cc(C)nc(NS(=O)(=O)c2ccc(NC(=O)c3cccs3)cc2)n1 | - | - | - | - | - | . | . | . | . | . | .
Cc1noc(C)c1COC(=O)Cc1ccc(Br)cc1 | - | . | - | - | . | . | . | . | . | . | .
N#Cc1cc2c([nH]c1=S)CCCCCC2 | 6.4 | - | - | - | - | 0.013 | 0.022 | - | 0.013 | ? | ?
Cc1nn(C)cc1CN(C)C(=O)c1cc(COc2ccc(F)cc2F)on1 | . | . | - | - | . | . | . | . | . | . | .
Cc1ccc2nc(C)c(C(=O)NN=C3CCN(C)CC3)n2c1 | - | . | - | - | . | . | . | . | . | . | .
C=CCn1c(CNC(=O)c2cccs2)nnc1SCC(=O)c1ccc(Br)cc1 | -5.1 | - | - | - | - | - | - | - | - | 0.037 | -
Cc1ccc(S(=O)(=O)CC#CCOC(=O)c2ccc([N+](=O)[O-])cc2)cc1 | - | - | - | - | - | . | . | . | . | . | .
COCCN1C(=O)N[C@@H](CCc2ccccc2)C(C(C)=O)=C1C | 6.01 | - | - | - | - | - | - | 0.0255 | - | - | -
O=C(N/N=C\c1ccccn1)c1ccccc1O | 5.4 | . | - | - | . | - | 0.013 | ? | 0.015 | 0.022 | 0.017
COc1ccc(/C=C/CN2CCC(CO)(Cc3ccccc3Cl)CC2)cc1 | - | . | - | - | . | . | . | . | . | . | .
Cc1ccccc1C(=O)N1CCN(c2ccc(NC(=S)NC(=O)c3cccs3)cc2)CC1 | - | . | - | - | . | - | 0.0146 | - | - | - | -
COCCn1cnnc1SCC(=O)Nc1cc(OC)c([N+](=O)[O-])cc1C | - | . | - | - | . | . | . | . | . | . | .
CC(=O)N1CCC(N(CCN2CCOCC2)C(=S)Nc2c(C)cccc2C)CC1 | - | - | - | - | - | . | . | . | . | . | .
CCCCC(=O)NC(=S)NNC(=O)c1ccc(Cl)cc1Cl | 33 | . | - | - | . | 0.0099 | 0.069 | 0.04 | 0.048 | 0.057 | 0.029
C=CCNC(=S)N1CCN(CCN=CC2=C(O)CC(c3cccs3)CC2=O)CC1 (stereo not drawn) | . | - | - | - | - | . | . | . | . | . | .
COc1ccc2[nH]c(=O)c(CN(Cc3ccccc3OC)Cc3nnnn3CC3CCCO3)cc2c1 (stereo not drawn) | 8.65 | - | - | - | - | - | - | - | - | - | -
C=CCn1c(Cc2cccs2)nnc1SCC(=O)c1ccc(F)cc1 | -4.1 | - | - | - | - | - | - | - | - | 0.015 | -
CC(C)Oc1ccc(Cc2cnc(=S)[nH]c2N)cc1 | - | . | - | - | . | . | . | . | . | . | .
CCOC(=O)c1c(C)[nH]c(C(=O)COC(=O)CNC(=O)c2ccc(Cl)cc2Cl)c1C | - | - | - | - | - | . | . | . | . | . | .
Cc1ccc(C(=O)CC2(O)C(=O)N(C)c3ccc(Br)cc32)c(C)c1 (stereo not drawn) | -3.6 | - | - | - | - | - | ? | - | 0.009 | - | -
COC(=O)c1ccc(CSc2nc3ccccc3c(=O)n2CC(C)C)o1 | 7.57 | - | 9.1 | 58.0 | - | - | 0.0178 | - | 0.017 | ? | 0.0173
c1ccc(Cn2c(SCc3nc4ccccc4s3)nnc2-c2ccco2)cc1 | -3.4 | - | - | - | - | - | ? | 0.027 | 0.0053 | ? | 0.0076
S=C(Nc1ccccc1)Nc1ccc(Cl)cn1 | 5.8 | . | - | - | . | - | 0.017 | - | 0.01 | - | -
SMILES | KCC2 mod | BB579 growth dn | RAM network inh | WT yeast gro inh | Yeast lifespan up | KCC2 secondary | KCC2 bumet counter | KCC2 sec2 | HEK counter1 | KCC2 retest ouab | HEK counter2
COc1ccc(C(C#N)N2CCC(c3ccccc3)=N2)cc1OC (stereo not drawn) | - | . | - | - | . | . | . | . | . | . | .
CCCCCC(=O)NNC(=S)NC(=O)c1ccc([N+](=O)[O-])cc1 | 13 | . | - | 62 | . | - | 0.027 | - | 0.02 | 0.033 | 0.02
COC(=O)c1cc(Sc2cccc(Cl)c2Cl)ccn1 | -2.93 | . | - | - | . | - | - | ? | 0.00614 | 0.0142 | -
Nc1ccccc1SC1CC(=O)N(Cc2ccccc2)C1=O (stereo not drawn) | - | . | - | - | . | . | . | . | . | . | .
CN1CCN(c2ccc(S(=O)(=O)N3CCCCC3)cc2NC(=O)Cc2ccc(Cl)cc2)CC1 | - | - | - | - | - | . | . | . | . | . | .
CCCCC(=O)NC(=S)NNC(=O)c1ccc(OC)cc1 | 27 | . | - | - | . | 0.021 | 0.053 | - | ? | 0.039 | ?
CCOC(=O)c1c(NC(=O)c2ccco2)sc2c1CCCC2 | - | - | - | - | - | . | . | . | . | . | .
O=C(Cn1cnc2c(nnn2Cc2ccc(F)cc2)c1=O)N1CCN(c2ccccc2)CC1 | . | - | - | - | - | - | - | 0.0237 | - | ? | -
COc1ccc(NC(=S)NCCSc2ccc(C)cc2)c(OC)c1 | - | . | . | . | . | . | . | . | . | . | .
O=Cc1c[nH]c2ccc(S(=O)(=O)N3CCOCC3)cc12 | - | - | - | - | - | . | . | . | . | . | .
CC(C)(c1ccccc1)c1ccc(OCC(O)CNC2CCN(Cc3ccccc3)CC2)cc1 (stereo not drawn) | - | . | - | - | . | . | . | . | . | . | .
CC1=C(/C=C/C(C)=N\NC(=O)c2ccncc2)C(C)(C)CCC1 | 14.8 | . | - | - | . | - | 0.0321 | ? | 0.0235 | 0.033 | 0.0261
O=C(COC(=O)c1ccccc1Br)Nc1cc(S(=O)(=O)N2CCOCC2)ccc1N1CCCC1 | - | . | - | - | . | . | . | . | . | . | .
Cc1cc(/C(N)=N/OC(=O)Nc2ccc(Cl)cc2)no1 | - | . | . | . | . | . | . | . | . | . | .
O=C(Cn1cnc2c(nnn2-c2ccccc2)c1=O)NCCc1ccccc1 | -4.33 | - | - | - | - | - | - | 0.0229 | - | 0.0145 | -
CCN(CC)c1ccc(S(=O)(=O)N2CCOCC2)cc1NC(=O)CNCc1ccccc1 | -5.64 | . | . | . | . | - | - | - | - | ? | -
